Results published in ChEMBL document CHEMBL5257120 (Bioorg Med Chem, 2023).
pIC50: −log10 of the molar value. Active and inactive are the calls of the source. The calls are words filed in the database; no cut-off is given here.

How the values were obtained:
[1] = Toxicity in Swiss albino mouse assessed as morbidity at 5 to 1000 mg/kg, po administered for 7 days; type: organism-based; settings: in vivo, 168 h, dose 5-1000 mg/kg, time 7 day
[2] = Renal toxicity in Swiss albino mouse assessed as creatinine level at 5 mg/kg, po administered for 7 days (reference value: 0.76 +/- 0.06 mg/dl); type: organism-based; settings: in vivo, 168 h, time 7 day
In short: (§1)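 Single acute oral dose (5, 50, 300 or 1000 mg/kg) given to Swiss albino mice, n = 6, with 7-day observation. At the end, haematological and serum biochemical parameters were measured. Compared with untreated controls; mean ± SE, ANOVA, p < 0.05.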

[3] = Toxicity in Swiss albino mouse assessed as cholesterol level at 300 mg/kg, po administered for 7 days (reference value: 140.17 +/- 3.76 mg/dl); type: organism-based; settings: in vivo, 168 h, time 7 day
[4] = Hepatotoxicity in Swiss albino mouse assessed as serum protein level at 5 mg/kg, po administered for 7 days (reference value: 5.73 +/- 0.21 mg/ml); type: toxicity, organism-based; settings: in vivo, 168 h, time 7 day; in short: as §1
[5] = Hepatotoxicity in Swiss albino mouse assessed as serum protein level at 1000 mg/kg, po administered for 7 days (reference value: 5.73 +/- 0.21 mg/ml); type: toxicity, organism-based; settings: in vivo, 168 h, time 7 day; in short: as §1
[6] = Toxicity in Swiss albino mouse assessed as change in absolute lungs weight at 5 to 1000 mg/kg, po administered for 7 days; type: organism-based; settings: in vivo, 168 h, dose 5-1000 mg/kg, time 7 day
[7] = tested on: K562; assay: Cytotoxicity against human K562 cells incubated for 72 hrs by Sulphorhodamine assay; type: functional, cell-based; settings: K562, 72 h
[8] = Toxicity in Swiss albino mouse assessed as WBC level at 300 mg/kg, po administered for 7 days (reference value: 5.29 +/- 0.51 10^3/mm3); type: organism-based; settings: in vivo, 168 h, time 7 day
[9] = Hepatotoxicity in Swiss albino mouse assessed as albumin level at 50 mg/kg, po administered for 7 days (reference value: 4.12 +/- 0.17 g/dl); type: toxicity, organism-based; settings: in vivo, 168 h, time 7 day; in short: as §1
[10] = Toxicity in Swiss albino mouse assessed as cholesterol level at 1000 mg/kg, po administered for 7 days (reference value: 140.17 +/- 3.76 mg/dl); type: organism-based; settings: in vivo, 168 h, time 7 day
[11] = Antiinflammatory activity in mouse peritoneal macrophage assessed as inhibition of LPS-induced IL6 production at 10 ug/ml relative to control; type: functional; parameters: scale not given: the % may be the effect or the level left; settings: dose 10 µg/ml
[12] = molecular target: Tubulin (Homo sapiens) (UniProt P68371+Q9H4B7+P0DPH7+P68366+Q13509+Q71U36+P04350+Q3ZCM7+P07437+P68363+Q9BQE3+Q6PEY2+Q13885+Q9BVA1+Q9BUF5); assay: Induction of microtubule stabilization in human HeLa cells assessed as effect on cellular cytoskeletal network of tubulin at 5 to 10 uM incubated for 4 hrs by Alexa Fluor 488 staining based confocal microscopic analysis; type: cell-based; settings: dose 5-10 µM
In short: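 HeLa cells treated for 4 h at 5 and 10 μM. Microtubules immunostained with Alexa Fluor 488-conjugated anti-β-tubulin and imaged by confocal microscopy with a 60× Plan Apochromat objective. References: paclitaxel 5 nM, podophyllotoxin 5 μM.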

[13] = Toxicity in Swiss albino mouse assessed as haemoglobin level at 50 mg/kg, po administered for 7 days (reference value: 15.66 +/- 0.80 g/dl); type: organism-based; settings: in vivo, 168 h, time 7 day
[14] = Renal toxicity in Swiss albino mouse assessed as creatinine level at 1000 mg/kg, po administered for 7 days (reference value: 0.76 +/- 0.06 mg/dl); type: organism-based; settings: in vivo, 168 h, time 7 day; in short: as §1
[15] = Toxicity in Swiss albino mouse assessed as change in relative heart weight at 5 to 1000 mg/kg, po administered for 7 days; type: organism-based; settings: in vivo, 168 h, dose 5-1000 mg/kg, time 7 day
[16] = Toxicity in Swiss albino mouse assessed as change in relative liver weight at 5 to 1000 mg/kg, po administered for 7 days; type: organism-based; settings: in vivo, 168 h, dose 5-1000 mg/kg, time 7 day
[17] = Hepatotoxicity in Swiss albino mouse assessed as SGPT level at 1000 mg/kg, po administered for 7 days (reference value: 17.01 +/- 2.33 U/L); type: toxicity, organism-based; settings: in vivo, 168 h, time 7 day; in short: as §1
[18] = Toxicity in Swiss albino mouse assessed as change in absolute kidney weight at 5 to 1000 mg/kg, po administered for 7 days; type: organism-based; settings: in vivo, 168 h, dose 5-1000 mg/kg, time 7 day
[19] = Toxicity in Swiss albino mouse assessed as behavioural changes at 5 to 1000 mg/kg, po administered for 7 days; type: organism-based; settings: in vivo, 168 h, dose 5-1000 mg/kg, time 7 day
[20] = Toxicity in Swiss albino mouse assessed as change in absolute liver weight at 5 to 1000 mg/kg, po administered for 7 days; type: organism-based; settings: in vivo, 168 h, dose 5-1000 mg/kg, time 7 day
[21] = Toxicity in Swiss albino mouse assessed as change in relative spleen weight at 5 to 1000 mg/kg, po administered for 7 days; type: organism-based; settings: in vivo, 168 h, dose 5-1000 mg/kg, time 7 day
[22] = Toxicity in Swiss albino mouse assessed as change in relative lungs weight at 5 to 1000 mg/kg, po administered for 7 days; type: organism-based; settings: in vivo, 168 h, dose 5-1000 mg/kg, time 7 day
[23] = Toxicity in Swiss albino mouse assessed as change in body weight at 50 mg/kg, po administered for 7 days (reference value: 29.35 +/- 0.57 g); type: organism-based; settings: in vivo, 168 h, time 7 day
[24] = Renal toxicity in Swiss albino mouse assessed as creatinine level at 50 mg/kg, po administered for 7 days (reference value: 0.76 +/- 0.06 mg/dl); type: organism-based; settings: in vivo, 168 h, time 7 day; in short: as §1
[25] = Toxicity in Swiss albino mouse assessed as triglyceride level at 300 mg/kg, po administered for 7 days (reference value: 136.88 +/- 3.12 mg/dl); type: organism-based; settings: in vivo, 168 h, time 7 day
[26] = Hepatotoxicity in Swiss albino mouse assessed as SGOT level at 5 mg/kg, po administered for 7 days (reference value: 31.51 +/- 6.31 U/L); type: toxicity, organism-based; settings: in vivo, 168 h, time 7 day; in short: as §1
[27] = Toxicity in Swiss albino mouse assessed as change in absolute brain weight at 5 to 1000 mg/kg, po administered for 7 days; type: organism-based; settings: in vivo, 168 h, dose 5-1000 mg/kg, time 7 day
[28] = Toxicity in Swiss albino mouse assessed as change in relative brain weight at 5 to 1000 mg/kg, po administered for 7 days; type: organism-based; settings: in vivo, 168 h, dose 5-1000 mg/kg, time 7 day
[29] = Hepatotoxicity in Swiss albino mouse assessed as alkaline phosphatase level at 50 mg/kg, po administered for 7 days (reference value: 260.10 +/- 26.76 U/L); type: toxicity, organism-based; settings: in vivo, 168 h, time 7 day; in short: as §1
[30] = Toxicity in Swiss albino mouse assessed as haemoglobin level at 1000 mg/kg, po administered for 7 days (reference value: 15.66 +/- 0.80 g/dl); type: organism-based; settings: in vivo, 168 h, time 7 day
[31] = Selectivity index, ratio of IC50 for african green monkey Vero cells to IC50 for human K562 cells; type: toxicity; settings: Vero cells versus K562 cells, read-out: Ratio IC50
[32] = Toxicity in Swiss albino mouse assessed as change in body weight at 1000 mg/kg, po administered for 7 days (reference value: 29.35 +/- 0.57 g); type: organism-based; settings: in vivo, 168 h, time 7 day
[33] = Hepatotoxicity in Swiss albino mouse assessed as SGPT level at 50 mg/kg, po administered for 7 days (reference value: 17.01 +/- 2.33 U/L); type: toxicity, organism-based; settings: in vivo, 168 h, time 7 day; in short: as §1
[34] = Antiinflammatory activity in mouse peritoneal macrophage assessed as inhibition of LPS-induced IL6 production at 1 ug/ml relative to control; type: functional; parameters: scale not given: the % may be the effect or the level left; settings: dose 1 µg/ml
[35] = Antiinflammatory activity in mouse peritoneal macrophage assessed as reduction in LPS-induced TNFalpha production at 10 ug/ml; type: functional; settings: dose 10 µg/ml

COc1cc(C2/C(=C/c3ccc(/C=C/C(=O)NO)cc3)C(=O)c3cc(OC)c(OC)c(OC)c32)cc(OC)c1OC (stereo not given)
Activity [1]: Non-Toxic | Activity [2]: 0.58 mg/dL | Activity [3]: 157.14 mg/dL | Activity [4]: 5.44 mg/mL | Activity [5]: 5.87 mg/mL | Activity [6]: Non-Toxic | pIC50 [7]: 5.49 | Activity [8]: 5.75 10^3/mm3 | Activity [9]: 4.36 g/dL | Activity [10]: 157.22 mg/dL | Activity [11]: 27.01% | Activity [12]: Active | Activity [13]: 15.54 g/dL | Activity [14]: 0.74 mg/dL | Activity [15]: Non-Toxic | Activity [16]: Non-Toxic | Activity [17]: 22.91 U/L | Activity [18]: Non-Toxic | Activity [19]: Non-Toxic | Activity [20]: Non-Toxic | Activity [21]: Non-Toxic | Activity [22]: Non-Toxic | Activity [23]: 28.18 g | Activity [24]: 0.69 mg/dL | Activity [25]: 127.18 mg/dL | Activity [26]: 28.87 U/L | Activity [27]: Non-Toxic | Activity [28]: Non-Toxic | Activity [29]: 281.72 U/L | Activity [30]: 16.73 g/dL | selectivity ratio [31]: 30.7 | Activity [32]: 27.43 g | Activity [33]: 19.56 U/L | Activity [34]: 13.14% | Activity [35]: 872.08 pg/mL
